From ChEMBL document CHEMBL1127564, “Studies on neurokinin antagonists. 4. Synthesis and structure-activity relationships of novel dipeptide substance P antagonists: N2-[(4R)-4-hydroxy-1-[(1-methyl-1H-indol-3-yl)carbonyl]-L-prolyl]-N- methyl-N-(phenylmethyl)-3-(2-naphthyl)-L-alaninamide and its related compounds” (J Med Chem, 1994)

Key:
Substance-P receptor = Substance-P receptor (Cavia porcellus, UniProt P30547); test: In vitro binding affinity against substance P receptor using [3H]SP as radioligand in guinea pig lung membrane; format: cell membranes
Procedure, shortened: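 Guinea pig lung membranes incubated with 1 nM [3H]SP, with or without test compound, 0.5 h at 4 °C in 50 mM Tris-HCl pH 7.5, 5 mM MnCl2, 0.02% BSA, chymostatin, leupeptin, bacitracin. Filtered on glass-fibre filters, radioactivity counted by scintillation. Specific binding defined as that displaced by 5 μM unlabeled SP. IC50 estimated from the displacement curve. Duplicate assays, usually a single experiment.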

Cavia porcellus [1] = test: In vivo inhibitory activity against airway edema induced by Substance P at a dose 100 mg/kg administered orally; format: functional; conditions: route oral
Procedure, shortened: (§1)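 Male Hartley guinea pigs dosed orally with drug in DMSO solution, or with vehicle, 30 min before intravenous SP (1.3 μg/kg) given with Evans Blue (20 mg/kg) and heparin (200 IU/kg). Trachea and main bronchi removed 10 min after challenge; dye extracted and read at 620 nm. Percent inhibition of edema reported, two animals per experiment.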

Cavia porcellus [2] = test: In vivo inhibitory activity against airway edema induced by Substance P at a dose 10 mg/kg administered orally; format: functional; conditions: route oral; procedure, shortened: as §1

Substance-P receptor, sequence (P30547 whole entry): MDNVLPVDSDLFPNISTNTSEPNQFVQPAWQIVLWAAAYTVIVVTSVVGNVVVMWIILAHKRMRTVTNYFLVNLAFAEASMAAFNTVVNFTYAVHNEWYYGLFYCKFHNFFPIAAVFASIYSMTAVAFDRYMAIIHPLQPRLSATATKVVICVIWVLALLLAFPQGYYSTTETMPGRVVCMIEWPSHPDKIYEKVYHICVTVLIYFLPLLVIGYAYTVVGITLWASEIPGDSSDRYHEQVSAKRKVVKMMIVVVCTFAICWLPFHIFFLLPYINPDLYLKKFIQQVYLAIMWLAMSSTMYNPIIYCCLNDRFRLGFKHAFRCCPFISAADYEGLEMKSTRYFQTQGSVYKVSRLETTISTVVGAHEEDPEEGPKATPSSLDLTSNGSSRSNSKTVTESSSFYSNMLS

SMILES | IC50 (Substance-P receptor) | inhibition in vivo at 100 mg/kg (Cavia porcellus [1]) [%] | inhibition in vivo at 10 mg/kg (Cavia porcellus [2]) [%] | IC50 (Substance-P receptor; read-out: IC50) [nM]
CN(Cc1ccccc1)C(=O)[C@@H](Cc1ccc(C(F)(F)F)cc1)NC(=O)C1C[C@@H](O)CN1C(=O)c1cn(C)c2ccccc12 (stereo not given in full) | 4.9 nM | 94 | 83 | –
CN(Cc1ccccc1)C(=O)[C@@H](Cc1ccccc1)NC(=O)[C@H]1CCCN1C(=O)c1c[nH]c2ccccc12 | Not Active | – | – | –
CN(Cc1ccccc1)C(=O)[C@@H](Cc1ccc(F)cc1)NC(=O)C1C[C@@H](O)CN1C(=O)c1cn(C)c2ccccc12 (stereo not given in full) | 4.3 nM | 96 | 30 | –
CN(Cc1ccccc1)C(=O)[C@@H](Cc1ccccc1)NC(=O)C1C[C@@H](O)CN1C(=O)c1cn(C)c2ccccc12 (stereo not given in full) | – | 75 | 51 | –
CN(Cc1ccccc1)C(=O)[C@@H](Cc1ccc(O)cc1)NC(=O)C1C[C@@H](O)CN1C(=O)c1cn(C)c2ccccc12 (stereo not given in full) | 1.8 nM | 11 | – | –
CN(Cc1ccccc1)C(=O)[C@@H](Cc1ccccc1)NC(=O)C1C[C@@H](O)CN1C(=O)c1cn(CC(=O)O)c2ccccc12 (stereo not given in full) | – | – | – | 49.7
CN(Cc1ccccc1)C(=O)[C@@H](Cc1ccccc1)NC(=O)C1C[C@@H](O)CN1C(=O)c1[nH]nc2ccccc12 (stereo not given in full) | – | – | 0 | 5
CN(Cc1ccccc1)C(=O)C(Cc1ccccc1)NC(=O)C1C[C@@H](O)CN1C(=O)c1c[nH]c2ccccc12 (single isomer, unassigned) | – | 8 | – | 7.4
CN(Cc1ccccc1)C(=O)[C@@H](Cc1ccccc1)NC(=O)C1C[C@@H](O)CN1C(=O)/C=C/c1ccccc1 (stereo not given in full) | – | – | 47 | 9
CN(Cc1ccccc1)C(=O)[C@@H](Cc1ccc(N)cc1)NC(=O)C1C[C@@H](O)CN1C(=O)c1cn(C)c2ccccc12 (stereo not given in full) | – | 0 | – | 5.4
CN(Cc1ccccc1)C(=O)[C@@H](Cc1ccccc1F)NC(=O)C1C[C@@H](O)CN1C(=O)c1cn(C)c2ccccc12 (stereo not given in full) | – | 35 | – | 14
Cc1ccc2cc(C[C@@H](NC(=O)C3C[C@@H](O)CN3C(=O)c3cn(C)c4ccccc34)C(=O)N(C)Cc3ccccc3)ccc2c1 (stereo not given in full) | 23 nM | 28 | – | –
CN(Cc1ccccc1)C(=O)[C@@H](Cc1c[nH]c2ccccc12)NC(=O)C1C[C@@H](O)CN1C(=O)c1cn(C)c2ccccc12 (stereo not given in full) | – | 7 | – | 1.7
CN(Cc1ccccc1)C(=O)[C@@H](Cc1ccc2ccccc2c1)NC(=O)C1C[C@@H](O)CN1C(=O)c1cn(C)c2ccccc12 (stereo not given in full) | – | 94 | 86 | 1.7
CN(Cc1ccccc1)C(=O)[C@@H](Cc1ccccc1)NC(=O)C1CCCN1C(=O)c1c[nH]c2ccccc12 (stereo not given in full) | – | – | – | 5.4
CN(Cc1ccccc1)C(=O)[C@@H](Cc1ccccc1)NC(=O)C1C[C@@H](O)CN1C(=O)c1cc2ccccc2s1 (stereo not given in full) | – | – | 37 | 19.9
CN(Cc1ccccc1)C(=O)[C@@H](Cc1ccccc1)NC(=O)C1CCC(O)CN1C(=O)c1c[nH]c2ccccc12 (stereo not given in full) | – | – | – | 289
CN(Cc1ccccc1)C(=O)[C@@H](Cc1cccc(F)c1)NC(=O)C1C[C@@H](O)CN1C(=O)c1cn(C)c2ccccc12 (stereo not given in full) | 9.2 nM | 85 | – | –
CC(C)n1cc(C(=O)N2C[C@H](O)CC2C(=O)N[C@H](Cc2ccccc2)C(=O)N(C)Cc2ccccc2)c2ccccc21 (stereo not given in full) | – | – | 48 | 15.9

SMILES | IC50 (Substance-P receptor) | inhibition in vivo at 100 mg/kg (Cavia porcellus [1]) [%] | inhibition in vivo at 10 mg/kg (Cavia porcellus [2]) [%] | IC50 (Substance-P receptor; read-out: IC50) [nM]
CN(Cc1ccccc1)C(=O)[C@@H](Cc1ccccc1)NC(=O)C1C[C@@H](O)CN1C(=O)CCCc1ccccc1 (stereo not given in full) | 32 nM | – | – | –
COc1ccc(C[C@@H](NC(=O)C2C[C@@H](O)CN2C(=O)c2cn(C)c3ccccc23)C(=O)N(C)Cc2ccccc2)cc1 (stereo not given in full) | – | 91 | 29 | 7.6
CN(Cc1ccccc1)C(=O)[C@@H](Cc1ccccc1)NC(=O)C(CC(=O)O)NC(=O)c1c[nH]c2ccccc12 (stereo not given in full) | Not Active | – | – | –
CN(Cc1ccccc1)C(=O)[C@@H](Cc1ccccc1)NC(=O)C1CCN1C(=O)c1c[nH]c2ccccc12 (stereo not given in full) | – | – | – | 8
CN(Cc1ccccc1)C(=O)[C@@H](Cc1ccc2c(c1)CCCC2)NC(=O)C1C[C@@H](O)CN1C(=O)c1cn(C)c2ccccc12 (stereo not given in full) | – | 87 | 69 | 11.6
CN(Cc1ccccc1)C(=O)[C@@H](Cc1ccccc1)NC(=O)C1C[C@@H](O)CN1C(=O)CCc1ccccc1 (stereo not given in full) | – | – | 4 | 14
CN(Cc1ccccc1)C(=O)[C@@H](Cc1ccc(NS(C)(=O)=O)cc1)NC(=O)C1C[C@@H](O)CN1C(=O)c1cn(C)c2ccccc12 (stereo not given in full) | – | 0 | – | 25.3
CN(Cc1ccccc1)C(=O)[C@@H](Cc1cn(C=O)c2ccccc12)NC(=O)C1C[C@@H](O)CN1C(=O)c1cn(C)c2ccccc12 (stereo not given in full) | – | 21 | – | 3.5
CN(Cc1ccccc1)C(=O)[C@@H](Cc1ccccc1)NC(=O)C(CO)NC(=O)c1c[nH]c2ccccc12 (stereo not given in full) | – | – | – | 11
CN(Cc1ccccc1)C(=O)[C@@H](Cc1ccc2cc(Cl)ccc2c1)NC(=O)C1C[C@@H](O)CN1C(=O)c1cn(C)c2ccccc12 (stereo not given in full) | – | – | – | 27.3
CN(Cc1ccccc1)C(=O)C(Cc1ccccc1)NC(=O)C1C[C@H](O)CN1C(=O)c1c[nH]c2ccccc12 (single isomer, unassigned) | – | – | – | 4.6
CN(Cc1ccccc1)C(=O)[C@@H](Cc1csc2ccccc12)NC(=O)C1C[C@@H](O)CN1C(=O)c1cn(C)c2ccccc12 (stereo not given in full) | – | 99 | 34 | 10.3
CN(Cc1ccccc1)C(=O)[C@@H](Cc1ccccc1)NC(=O)C1C[C@@H](O)CN1C(=O)Cc1ccccc1 (stereo not given in full) | – | – | – | 139
CN(C)CCn1cc(C(=O)N2C[C@H](O)CC2C(=O)N[C@H](Cc2ccccc2)C(=O)N(C)Cc2ccccc2)c2ccccc21 (stereo not given in full) | – | – | 2 | 3.5
CN(Cc1ccccc1)C(=O)[C@@H](Cc1ccc2c(c1)OCCO2)NC(=O)C1C[C@@H](O)CN1C(=O)c1cn(C)c2ccccc12 (stereo not given in full) | – | 1 | – | 1.1
CN(Cc1ccccc1)C(=O)[C@@H](Cc1ccccc1)NC(=O)C(CC(N)=O)NC(=O)c1c[nH]c2ccccc12 (stereo not given in full) | – | – | – | 9
CN(Cc1ccccc1)C(=O)[C@@H](Cc1ccc([N+](=O)[O-])cc1)NC(=O)C1C[C@@H](O)CN1C(=O)c1cn(C)c2ccccc12 (stereo not given in full) | – | 39 | 19 | 7
CN(Cc1ccccc1)C(=O)[C@@H](Cc1ccccc1)NC(=O)C(CCCCN)NC(=O)c1c[nH]c2ccccc12 (stereo not given in full) | – | – | – | 14
CN(Cc1ccccc1)C(=O)[C@@H](Cc1cccc(C(F)(F)F)c1)NC(=O)C1C[C@@H](O)CN1C(=O)c1cn(C)c2ccccc12 (stereo not given in full) | 3.5 nM | 66 | – | –
